Experimental data: ChEMBL document CHEMBL1137074, “Novel N-arylpyrazolo[3,2-c]-based ligands for the glucocorticoid receptor: receptor binding and in vivo activity” (J Med Chem, 2004)

What was measured:
Glucocorticoid receptor [1] = biological target: T1, Glucocorticoid receptor (Homo sapiens, UniProt P04150); assay: Ability to induce human IL-6 assay in A549 lung carcinoma cell line.; assay type: functional, cell-based
T1 sequence (P04150 whole entry): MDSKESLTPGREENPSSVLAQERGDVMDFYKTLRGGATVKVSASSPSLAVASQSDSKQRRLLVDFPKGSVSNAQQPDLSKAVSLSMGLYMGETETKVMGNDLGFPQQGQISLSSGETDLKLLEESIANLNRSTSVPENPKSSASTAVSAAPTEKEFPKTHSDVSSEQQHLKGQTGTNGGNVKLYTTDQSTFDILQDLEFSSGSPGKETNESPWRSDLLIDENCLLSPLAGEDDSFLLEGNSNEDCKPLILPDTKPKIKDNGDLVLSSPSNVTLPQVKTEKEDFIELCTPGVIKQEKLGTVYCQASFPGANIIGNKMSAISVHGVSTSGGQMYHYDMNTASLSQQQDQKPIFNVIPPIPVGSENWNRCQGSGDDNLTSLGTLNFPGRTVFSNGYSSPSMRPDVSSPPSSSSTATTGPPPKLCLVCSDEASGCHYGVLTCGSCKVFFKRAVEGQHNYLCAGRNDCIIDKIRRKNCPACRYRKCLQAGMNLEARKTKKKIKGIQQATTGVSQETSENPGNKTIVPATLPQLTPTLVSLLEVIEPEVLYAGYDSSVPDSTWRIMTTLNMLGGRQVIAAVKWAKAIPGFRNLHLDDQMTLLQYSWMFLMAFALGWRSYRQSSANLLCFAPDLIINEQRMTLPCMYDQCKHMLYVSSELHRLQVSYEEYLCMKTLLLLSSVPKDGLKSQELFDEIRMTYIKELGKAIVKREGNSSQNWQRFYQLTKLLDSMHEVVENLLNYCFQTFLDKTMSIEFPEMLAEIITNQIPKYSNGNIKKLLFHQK

Androgen receptor = biological target: T2, Androgen receptor (Homo sapiens, UniProt P10275); assay: Binding affinity for human androgen receptor
T2 sequence (P10275 whole entry): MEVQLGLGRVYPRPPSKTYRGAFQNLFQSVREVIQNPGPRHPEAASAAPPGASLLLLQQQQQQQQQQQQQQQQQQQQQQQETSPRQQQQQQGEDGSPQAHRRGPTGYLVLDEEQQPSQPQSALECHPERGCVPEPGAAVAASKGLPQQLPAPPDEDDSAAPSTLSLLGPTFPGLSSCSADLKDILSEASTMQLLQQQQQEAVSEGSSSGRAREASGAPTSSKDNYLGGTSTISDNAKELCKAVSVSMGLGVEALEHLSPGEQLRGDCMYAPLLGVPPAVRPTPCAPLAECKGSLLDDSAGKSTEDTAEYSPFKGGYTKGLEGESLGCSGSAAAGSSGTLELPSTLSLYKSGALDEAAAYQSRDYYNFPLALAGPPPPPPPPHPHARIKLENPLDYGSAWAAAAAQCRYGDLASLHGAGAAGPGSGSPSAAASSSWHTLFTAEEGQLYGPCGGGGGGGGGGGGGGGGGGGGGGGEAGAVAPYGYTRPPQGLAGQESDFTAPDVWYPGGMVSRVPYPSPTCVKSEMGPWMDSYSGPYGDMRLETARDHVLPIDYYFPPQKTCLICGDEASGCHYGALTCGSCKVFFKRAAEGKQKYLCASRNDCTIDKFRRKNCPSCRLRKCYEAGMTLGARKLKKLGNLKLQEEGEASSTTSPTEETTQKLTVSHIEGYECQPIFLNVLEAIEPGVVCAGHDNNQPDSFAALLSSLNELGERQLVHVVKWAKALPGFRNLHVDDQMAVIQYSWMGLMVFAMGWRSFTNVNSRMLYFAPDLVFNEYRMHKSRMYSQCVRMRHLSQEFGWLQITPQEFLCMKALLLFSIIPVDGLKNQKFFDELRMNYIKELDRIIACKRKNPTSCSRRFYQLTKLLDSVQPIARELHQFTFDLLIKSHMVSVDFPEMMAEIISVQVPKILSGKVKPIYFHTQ

Estrogen receptor = biological target: T3, Estrogen receptor (Homo sapiens, UniProt P03372); assay: Binding affinity for human Estrogen receptor alpha
T3 sequence (P03372 whole entry): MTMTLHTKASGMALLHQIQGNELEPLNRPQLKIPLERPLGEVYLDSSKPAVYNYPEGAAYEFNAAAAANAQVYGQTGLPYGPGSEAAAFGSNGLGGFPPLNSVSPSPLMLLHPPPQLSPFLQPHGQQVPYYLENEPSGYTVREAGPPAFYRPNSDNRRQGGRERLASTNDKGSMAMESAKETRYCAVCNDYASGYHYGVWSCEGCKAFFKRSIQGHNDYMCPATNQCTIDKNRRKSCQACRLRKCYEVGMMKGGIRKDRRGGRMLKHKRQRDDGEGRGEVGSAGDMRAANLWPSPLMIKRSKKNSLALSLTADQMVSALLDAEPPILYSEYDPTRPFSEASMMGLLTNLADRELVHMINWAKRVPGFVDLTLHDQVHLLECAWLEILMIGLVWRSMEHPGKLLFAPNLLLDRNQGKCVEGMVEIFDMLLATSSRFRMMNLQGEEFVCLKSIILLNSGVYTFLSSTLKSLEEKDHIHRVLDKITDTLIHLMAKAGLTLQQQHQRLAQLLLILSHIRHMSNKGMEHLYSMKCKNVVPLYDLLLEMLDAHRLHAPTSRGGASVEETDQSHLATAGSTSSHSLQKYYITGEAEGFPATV

Glucocorticoid receptor [2] = biological target: T1, Glucocorticoid receptor; assay: Binding affinity for human glucocorticoid receptor
Glucocorticoid receptor [3] = biological target: T1, Glucocorticoid receptor; assay: Compound was tested for inhibitory activity towards human glucocorticoid receptor
Mus musculus = assay: Ability to induce mouse macrophage IL-6 assay in peritoneal exudate cells harvested by […] from C57BI/6 mice.; assay type: functional, cell-based
Procedure, shortened: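 Thioglycolate-elicited peritoneal exudate cells from C57Bl/6 mice, harvested day 3 in PBS/heparin, washed and resuspended at 5.6×10^5 cells/mL in RPMI 1640 with 10% heat-inactivated FCS. Compound (typically 3 μM final) preincubated 1 h at 37 °C, 5% CO2, then LPS or TNF added, 24 h. Supernatant IL-6 read; duplicate wells, three experiments.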

Progesterone receptor = biological target: T4, Progesterone receptor (Homo sapiens, UniProt P06401); assay: Binding affinity towards human progesterone receptor
T4 sequence (P06401 whole entry): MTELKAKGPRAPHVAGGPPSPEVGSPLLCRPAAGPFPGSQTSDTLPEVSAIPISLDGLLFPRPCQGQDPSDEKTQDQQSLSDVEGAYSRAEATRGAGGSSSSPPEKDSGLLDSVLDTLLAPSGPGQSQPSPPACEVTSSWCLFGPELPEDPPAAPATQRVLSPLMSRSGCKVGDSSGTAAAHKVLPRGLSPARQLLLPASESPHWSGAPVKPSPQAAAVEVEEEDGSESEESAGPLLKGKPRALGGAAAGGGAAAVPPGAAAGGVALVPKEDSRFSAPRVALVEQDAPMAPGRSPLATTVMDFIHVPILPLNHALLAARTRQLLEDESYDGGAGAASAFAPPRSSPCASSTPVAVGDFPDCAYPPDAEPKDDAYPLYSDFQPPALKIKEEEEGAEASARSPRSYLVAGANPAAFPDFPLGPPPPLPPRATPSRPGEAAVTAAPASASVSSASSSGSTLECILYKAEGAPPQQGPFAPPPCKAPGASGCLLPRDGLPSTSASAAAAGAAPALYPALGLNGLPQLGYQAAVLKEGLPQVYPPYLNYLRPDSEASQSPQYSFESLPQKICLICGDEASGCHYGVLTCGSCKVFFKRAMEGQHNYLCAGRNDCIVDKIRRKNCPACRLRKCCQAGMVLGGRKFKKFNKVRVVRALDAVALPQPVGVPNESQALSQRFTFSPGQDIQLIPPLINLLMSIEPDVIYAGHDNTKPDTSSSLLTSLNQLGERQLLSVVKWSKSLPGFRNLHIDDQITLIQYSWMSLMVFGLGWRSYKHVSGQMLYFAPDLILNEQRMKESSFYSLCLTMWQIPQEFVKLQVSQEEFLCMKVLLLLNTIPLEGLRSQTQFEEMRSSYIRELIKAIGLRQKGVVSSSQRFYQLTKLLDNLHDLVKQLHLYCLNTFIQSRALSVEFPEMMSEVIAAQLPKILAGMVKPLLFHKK
Procedure, shortened: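 Receptor homogenates from frozen cell pellets in ice-cold KPO4 buffer (10 mM KPO4, 20 mM molybdate, 1 mM EDTA, 5 mM DTT, protease inhibitors), spun 35 000g 1 h at 4 °C. MR: recombinant baculovirus-expressed rat receptor, 2 nM [3H]aldosterone; PR: T-47D cell protein, 5 nM [3H]progesterone.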

Glucocorticoid receptor [4] = biological target: T1, Glucocorticoid receptor; assay: Glucocorticoid induced transactivation of human tyrosine amino transferase in HepG2 cells; assay type: functional, cell-based
[5] = biological target: Mineralocorticoid receptor (Rattus norvegicus) (UniProt P22199); assay: Binding affinity for rat mineralocorticoid receptor
Chain of Mineralocorticoid receptor (Rattus norvegicus) (P22199 whole entry, looked up): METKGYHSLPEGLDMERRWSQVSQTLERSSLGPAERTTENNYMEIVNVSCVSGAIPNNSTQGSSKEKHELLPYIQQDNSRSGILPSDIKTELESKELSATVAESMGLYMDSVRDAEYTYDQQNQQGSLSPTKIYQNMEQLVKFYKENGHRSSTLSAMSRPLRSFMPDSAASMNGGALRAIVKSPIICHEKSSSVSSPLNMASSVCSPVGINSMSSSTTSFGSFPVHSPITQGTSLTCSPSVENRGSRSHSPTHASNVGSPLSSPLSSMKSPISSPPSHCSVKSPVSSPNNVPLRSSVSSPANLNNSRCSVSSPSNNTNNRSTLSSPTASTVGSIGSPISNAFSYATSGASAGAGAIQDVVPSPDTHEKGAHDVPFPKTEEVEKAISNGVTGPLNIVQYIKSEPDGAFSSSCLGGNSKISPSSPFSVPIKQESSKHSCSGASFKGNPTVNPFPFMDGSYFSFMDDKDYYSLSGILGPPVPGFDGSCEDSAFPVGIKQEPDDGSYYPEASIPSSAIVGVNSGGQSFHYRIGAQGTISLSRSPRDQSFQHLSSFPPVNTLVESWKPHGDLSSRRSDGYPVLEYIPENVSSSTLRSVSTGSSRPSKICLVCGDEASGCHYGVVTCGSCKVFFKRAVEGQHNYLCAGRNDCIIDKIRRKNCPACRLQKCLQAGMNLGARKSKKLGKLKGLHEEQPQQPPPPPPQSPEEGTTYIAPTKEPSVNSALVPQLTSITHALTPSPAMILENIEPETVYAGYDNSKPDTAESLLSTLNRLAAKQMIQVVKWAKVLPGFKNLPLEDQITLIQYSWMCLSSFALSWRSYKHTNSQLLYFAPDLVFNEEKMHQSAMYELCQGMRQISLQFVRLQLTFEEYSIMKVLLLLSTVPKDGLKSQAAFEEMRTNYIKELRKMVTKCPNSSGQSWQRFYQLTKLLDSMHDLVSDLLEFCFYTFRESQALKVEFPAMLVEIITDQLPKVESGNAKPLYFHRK

Glucocorticoid receptor [6] = biological target: T1, Glucocorticoid receptor; assay: Ability to induce human glutamine synthetase in skeletal muscle cells; assay type: cell-based

| SMILES | EC50 (Glucocorticoid receptor [1]) | IC50 (Androgen receptor) | IC50 (Estrogen receptor) | IC50 (Glucocorticoid receptor [2]) | IC50 (Glucocorticoid receptor [3]) | EC50 (Mus musculus) | IC50 (Progesterone receptor) | EC50 (Glucocorticoid receptor [4]) | IC50 [5] | EC50 (Glucocorticoid receptor [6]) |
| --- | --- | --- | --- | --- | --- | --- | --- | --- | --- | --- |
| C=CCC[C@H](O)[C@H]1CCCC2=Cc3c(cnn3-c3ccc(F)cc3)C[C@@]21C | 4.4 nM | > 5000 nM | > 1000 nM | 4.2 nM | 1.1 nM | 5.7 nM | > 1000 nM | 256 nM | > 5000 nM | – |
| C[C@]12Cc3cnn(-c4ccc(F)cc4)c3C=C1CCC[C@@H]2[C@](C)(O)c1ccc(F)cc1 | 2.2 nM | > 5000 nM | > 1000 nM | 2.5 nM | 2.5 nM | 1.4 nM | > 1000 nM | 57.2 nM | > 5000 nM | 130 nM |
| C[C@]12Cc3cnn(-c4ccc(F)cc4)c3C=C1CCC[C@@H]2[C@H](O)c1ccc(F)cc1 | – | > 5000 nM | > 1000 nM | – | – | – | > 1000 nM | – | > 5000 nM | – |
| C[C@]12Cc3cnn(-c4ccc(F)cc4)c3C=C1CCC[C@@H]2[C@@H](O)c1ccccc1 | 2.9 nM | > 5000 nM | > 1000 nM | 8.4 nM | 8.4 nM | 111 nM | 660 nM | – | > 5000 nM | – |
| C[C@]12Cc3cnn(-c4ccc(F)cc4)c3C=C1CCC[C@@H]2[C@@H](O)c1ccc(F)cc1 | – | > 5000 nM | > 5000 nM | – | – | – | > 1000 nM | – | > 5000 nM | – |
| COc1cc([C@H](O)[C@H]2CCCC3=Cc4c(cnn4-c4ccc(F)cc4)C[C@@]32C)cc(F)c1F | 14.4 nM | > 5000 nM | > 1000 nM | 1.9 nM | 1.9 nM | 15.2 nM | > 1000 nM | 521 nM | > 5000 nM | – |
